Measured values: ChEMBL document CHEMBL1122690, “Synthesis of potential antifilarial agents. 1-(5-Benzoylbenzimidazol-2-yl)-3-alkyl- and -arylureas” (1984)

Columns and labels:
Type in all cases: functional
[1] = tested on: Brugia pahangi; experiment: Antifilarial activity (percent reduction of live Brugia pahangi at necropsy relative to controls) was evaluated at dose of 100 mg/kg/day administered subcutaneously; conditions: route subcutaneous
Procedure, shortened: (§1)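 Male jirds (Meriones unguiculatus) carrying adult Brugia pahangi and Litomosoides carinii. Infection was by intraperitoneal inoculation of 24-25 L. carinii larvae 76–133 days before treatment, followed by 49-50 immature B. pahangi. Dosing was daily for 5 days. Necropsy was 55–70 days after the first dose, with a search of the pleural and peritoneal cavities. Live adult worms were scored as % reduction versus controls, usually averaged over 3 animals.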

[2] = tested on: Litomosoides carinii; experiment: Antifilarial activity (percent reduction of live Litomosoides carinii at necropsy relative to controls) was evaluated at dose of 100 mg/kg/day administered subcutaneously; conditions: route subcutaneous; procedure, shortened: as §1
[3] = tested on: Litomosoides carinii; experiment: Antifilarial activity (percent reduction of live Litomosoides carinii at necropsy relative to controls) was evaluated at dose of 100 mg/kg/day administered perorally; conditions: route oral; in the assay text read “25 mg/kg/day” for “100 mg/kg/day”; procedure, shortened: as §1
[4] = tested on: Litomosoides carinii; experiment: Antifilarial activity (percent reduction of live Litomosoides carinii at necropsy relative to controls) was evaluated at dose of 6.25 mg/kg/day administered subcutaneously; conditions: route subcutaneous; procedure, shortened: as §1
[5] = tested on: Brugia pahangi; experiment: Antifilarial activity (percent reduction of live Brugia pahangi at necropsy relative to controls) was evaluated at dose of 6.25 mg/kg/day administered subcutaneously; conditions: route subcutaneous; procedure, shortened: as §1
[6] = tested on: Brugia pahangi; experiment: Antifilarial activity (percent reduction of live Brugia pahangi at necropsy relative to controls) was evaluated at dose of 25 mg/kg/day administered subcutaneously; conditions: route subcutaneous; procedure, shortened: as §1
[7] = tested on: Litomosoides carinii; experiment: Antifilarial activity (percent reduction of live Litomosoides carinii at necropsy relative to controls) was evaluated at dose of 25 mg/kg/day administered subcutaneously; conditions: route subcutaneous; procedure, shortened: as §1
[8] = tested on: Brugia pahangi; experiment: Antifilarial activity (percent reduction of live Brugia pahangi at necropsy relative to controls) was evaluated at dose of 1.56 mg/kg/day administered subcutaneously; conditions: route subcutaneous; procedure, shortened: as §1
[9] = tested on: Litomosoides carinii; experiment: Antifilarial activity (percent reduction of live Litomosoides carinii at necropsy relative to controls) was evaluated at dose of 1.56 mg/kg/day administered subcutaneously; conditions: route subcutaneous; procedure, shortened: as §1

Structure (SMILES) | Reduction [1] [%] | Reduction [2] [%] | also measured
O=C(NCCO)Nc1nc2cc(C(=O)c3ccccc3)ccc2[nH]1 | 15 | 20 | –
Cc1ccc(C(=O)Nc2ccc(S(=O)(=O)O)c3cc(S(=O)(=O)O)cc(S(=O)(=O)O)c23)cc1NC(=O)c1cccc(NC(=O)Nc2cccc(C(=O)Nc3cc(C(=O)Nc4ccc(S(=O)(=O)O)c5cc(S(=O)(=O)O)cc(S(=O)(=O)O)c45)ccc3C)c2)c1 [SURAMIN] | – | – | Reduction [3]: 71%
O=C(Nc1nc2cc(C(=O)c3ccccc3)ccc2[nH]1)Nc1ccccc1F | 0 | 0 | –
Cc1ccc(NC(=O)Nc2nc3cc(C(=O)c4ccccc4)ccc3[nH]2)cc1 | 0 | 27 | –
CN(C)C(=O)Nc1nc2cc(C(=O)c3ccccc3)ccc2[nH]1 | 100 | 100 | Reduction [4]: 61%; Reduction [5]: 0%; Reduction [6]: 0%; Reduction [7]: 87%
O=C(Nc1cccc([N+](=O)[O-])c1)Nc1nc2cc(C(=O)c3ccccc3)ccc2[nH]1 | 0 | 32 | –
CCCNC(=O)Nc1nc2cc(C(=O)c3ccccc3)ccc2[nH]1 | 0 | 0 | –
O=C(Nc1nc2cc(C(=O)c3ccccc3)ccc2[nH]1)Nc1ccccc1[N+](=O)[O-] | 6 | 0 | –
CN1CCN(C(=O)Nc2nc3cc(C(=O)c4ccccc4)ccc3[nH]2)CC1 | 0 | 0 | –
COC(=O)Nc1nc2cc(C(=O)c3ccccc3)ccc2[nH]1 [MEBENDAZOLE] | – | – | Reduction [4]: 100%; Reduction [5]: 100%; Reduction [8]: 12.5%; Reduction [6]: 100%; Reduction [7]: 100%; Reduction [9]: 97%
O=C(Nc1ccc(Cl)c(Cl)c1)Nc1nc2cc(C(=O)c3ccccc3)ccc2[nH]1 | 0 | 9 | –
Cc1cccc(NC(=O)Nc2nc3cc(C(=O)c4ccccc4)ccc3[nH]2)c1 | 0 | 0 | –
O=C(Nc1ccc(F)cc1)Nc1nc2cc(C(=O)c3ccccc3)ccc2[nH]1 | 6 | 66 | –
O=C(Nc1ccc([N+](=O)[O-])cc1)Nc1nc2cc(C(=O)c3ccccc3)ccc2[nH]1 | 9 | 0 | –
O=C(Nc1ccccc1)Nc1nc2cc(C(=O)c3ccccc3)ccc2[nH]1 | 0 | 66 | –
